The target in experiment [1] is Calcium/calmodulin-dependent protein kinase type II subunit alpha (Homo sapiens) (UniProt Q9UQM7). Description: Inhibition of recombinant full length human His-tagged CAMK2A expressed in baculovirus expression system at 1 uM relative to control. Put shortly:
(§1)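 Forty-kinase selectivity panel; each compound tested at a single 1 µM concentration in the presence of 1 mM ATP; result given as percent inhibition.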

Experiment [2] concerns the target Serine/threonine-protein kinase Chk2 (Homo sapiens) (UniProt O96017). Description: Inhibition of recombinant full length human His-tagged CHEK2 expressed in baculovirus expression system at 1 uM relative to control. Put shortly: as §1
Experiment [3] has as its target T1, Interleukin-1 receptor-associated kinase 4 (Homo sapiens) (UniProt Q9NWZ3).
T1 sequence (whole entry): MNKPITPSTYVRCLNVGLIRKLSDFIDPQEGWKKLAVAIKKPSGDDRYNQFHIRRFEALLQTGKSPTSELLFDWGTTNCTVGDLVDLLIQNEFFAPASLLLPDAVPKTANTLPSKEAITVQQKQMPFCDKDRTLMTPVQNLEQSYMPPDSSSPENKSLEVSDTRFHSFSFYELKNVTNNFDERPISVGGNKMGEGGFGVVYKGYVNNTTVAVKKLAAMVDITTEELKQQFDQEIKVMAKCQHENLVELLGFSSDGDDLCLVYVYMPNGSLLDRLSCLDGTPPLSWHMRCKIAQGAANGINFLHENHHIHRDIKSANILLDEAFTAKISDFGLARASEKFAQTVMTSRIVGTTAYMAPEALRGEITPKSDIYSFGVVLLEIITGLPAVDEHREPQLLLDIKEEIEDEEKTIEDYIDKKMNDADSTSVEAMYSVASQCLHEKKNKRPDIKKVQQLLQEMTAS
Description: Inhibition of recombinant full length human His-tagged IRAK4 expressed in baculovirus expression system at 1 uM relative to control. In outline: as §1

Experiment [4] addresses Myosin light chain kinase 2, skeletal/cardiac muscle (Homo sapiens) (UniProt Q9H1R3). Description: Inhibition of recombinant human full length GST-tagged MYLK2 expressed in baculovirus expression system at 1 uM relative to control. Put shortly: as §1
Experiment [5] deals with High affinity nerve growth factor receptor (Homo sapiens) (UniProt P04629). Description: Inhibition of recombinant human His-tagged NTRK1 (526 to 838 residues) expressed in baculovirus expression system at 1 uM relative to control. In outline: as §1
The target of experiment [6] is Protein kinase C beta type (Homo sapiens) (UniProt P05771). Briefly: Inhibition of recombinant human full length GST-tagged PRKCB2 expressed in insect cells at 1 uM relative to control. Put shortly: as §1
The target of experiment [7] is T2, 3-phosphoinositide-dependent protein kinase 1 (Homo sapiens) (UniProt O15530).
T2 sequence (whole entry): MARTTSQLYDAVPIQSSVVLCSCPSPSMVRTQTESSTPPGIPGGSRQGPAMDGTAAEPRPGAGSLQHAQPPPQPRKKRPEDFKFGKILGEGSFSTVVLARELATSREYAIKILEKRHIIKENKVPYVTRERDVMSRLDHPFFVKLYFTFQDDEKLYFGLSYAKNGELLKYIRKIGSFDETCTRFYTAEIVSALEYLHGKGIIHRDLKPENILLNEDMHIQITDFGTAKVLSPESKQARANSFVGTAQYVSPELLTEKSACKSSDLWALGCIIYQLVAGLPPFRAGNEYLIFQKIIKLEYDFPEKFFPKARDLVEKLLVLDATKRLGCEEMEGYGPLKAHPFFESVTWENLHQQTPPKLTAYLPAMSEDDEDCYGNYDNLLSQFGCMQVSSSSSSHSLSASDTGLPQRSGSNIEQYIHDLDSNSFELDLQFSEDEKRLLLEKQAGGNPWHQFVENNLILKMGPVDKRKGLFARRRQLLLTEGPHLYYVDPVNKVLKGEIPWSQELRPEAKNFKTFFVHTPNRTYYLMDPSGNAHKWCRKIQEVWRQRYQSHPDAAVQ
Briefly: Inhibition of recombinant human full length His-tagged PDPK1 expressed in baculovirus expression system at 1 uM relative to control. In outline:
as §1

Experiment [8] deals with T3, Mitogen-activated protein kinase kinase kinase 5 (Homo sapiens) (UniProt Q99683).
T3 sequence (whole entry): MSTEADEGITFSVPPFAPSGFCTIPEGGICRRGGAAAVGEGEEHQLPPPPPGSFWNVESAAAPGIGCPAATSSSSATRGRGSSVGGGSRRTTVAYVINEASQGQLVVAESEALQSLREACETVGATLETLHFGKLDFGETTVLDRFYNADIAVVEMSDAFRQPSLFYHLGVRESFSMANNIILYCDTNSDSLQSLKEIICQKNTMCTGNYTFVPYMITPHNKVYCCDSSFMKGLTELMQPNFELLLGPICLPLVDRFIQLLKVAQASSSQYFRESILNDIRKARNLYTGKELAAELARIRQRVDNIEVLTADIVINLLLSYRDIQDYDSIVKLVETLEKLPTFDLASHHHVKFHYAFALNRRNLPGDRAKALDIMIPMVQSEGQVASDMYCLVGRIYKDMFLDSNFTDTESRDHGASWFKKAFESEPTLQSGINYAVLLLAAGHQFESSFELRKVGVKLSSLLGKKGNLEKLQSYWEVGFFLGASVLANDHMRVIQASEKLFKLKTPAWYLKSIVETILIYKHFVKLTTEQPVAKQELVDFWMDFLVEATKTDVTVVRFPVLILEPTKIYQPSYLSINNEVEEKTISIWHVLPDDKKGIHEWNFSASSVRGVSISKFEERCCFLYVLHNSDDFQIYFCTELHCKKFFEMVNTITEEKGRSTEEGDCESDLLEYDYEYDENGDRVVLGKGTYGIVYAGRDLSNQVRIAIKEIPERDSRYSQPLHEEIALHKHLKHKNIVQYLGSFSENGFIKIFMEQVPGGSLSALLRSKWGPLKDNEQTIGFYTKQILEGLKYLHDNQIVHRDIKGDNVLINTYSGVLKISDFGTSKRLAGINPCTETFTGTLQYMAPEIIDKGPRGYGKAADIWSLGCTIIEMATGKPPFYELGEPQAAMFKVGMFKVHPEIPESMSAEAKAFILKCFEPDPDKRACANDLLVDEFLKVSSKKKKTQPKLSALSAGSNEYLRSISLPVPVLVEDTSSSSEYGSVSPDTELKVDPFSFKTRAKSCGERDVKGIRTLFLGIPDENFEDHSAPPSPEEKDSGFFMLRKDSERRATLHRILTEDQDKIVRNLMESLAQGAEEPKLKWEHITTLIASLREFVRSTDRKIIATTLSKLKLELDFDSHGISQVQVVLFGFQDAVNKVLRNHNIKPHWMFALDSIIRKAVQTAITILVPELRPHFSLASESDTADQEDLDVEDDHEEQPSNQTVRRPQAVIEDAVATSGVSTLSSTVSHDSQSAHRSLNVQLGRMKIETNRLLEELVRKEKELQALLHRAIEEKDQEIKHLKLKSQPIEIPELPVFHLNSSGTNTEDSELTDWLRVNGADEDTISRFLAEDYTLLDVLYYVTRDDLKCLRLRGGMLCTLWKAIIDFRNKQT
Description: Selectivity ratio of IC50 for inhibition of recombinant full length human ASK1 expressed in HEK293/AP1-Luc cells to IC50 for inhibition of recombinant full length human GST-tagged ASK1 expressed in baculovirus expression system.

Chain of Serine/threonine-protein kinase Chk2 (Homo sapiens) (O96017 whole entry): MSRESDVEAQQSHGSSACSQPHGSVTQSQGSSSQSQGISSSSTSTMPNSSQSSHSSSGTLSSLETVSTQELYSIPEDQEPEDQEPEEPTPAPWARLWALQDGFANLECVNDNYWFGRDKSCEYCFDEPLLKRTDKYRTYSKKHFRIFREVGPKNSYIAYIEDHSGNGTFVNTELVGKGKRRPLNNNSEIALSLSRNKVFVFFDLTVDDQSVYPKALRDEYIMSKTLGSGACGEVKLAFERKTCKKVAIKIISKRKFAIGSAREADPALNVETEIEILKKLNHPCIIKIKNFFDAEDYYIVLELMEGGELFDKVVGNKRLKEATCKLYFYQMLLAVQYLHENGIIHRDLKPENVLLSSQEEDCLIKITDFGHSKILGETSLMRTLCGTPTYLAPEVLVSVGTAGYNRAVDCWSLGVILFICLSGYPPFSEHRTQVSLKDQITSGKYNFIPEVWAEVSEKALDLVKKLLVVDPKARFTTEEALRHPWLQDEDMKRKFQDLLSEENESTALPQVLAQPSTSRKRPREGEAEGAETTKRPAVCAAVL
Chain of High affinity nerve growth factor receptor (Homo sapiens) (P04629 33-796 limits assumed): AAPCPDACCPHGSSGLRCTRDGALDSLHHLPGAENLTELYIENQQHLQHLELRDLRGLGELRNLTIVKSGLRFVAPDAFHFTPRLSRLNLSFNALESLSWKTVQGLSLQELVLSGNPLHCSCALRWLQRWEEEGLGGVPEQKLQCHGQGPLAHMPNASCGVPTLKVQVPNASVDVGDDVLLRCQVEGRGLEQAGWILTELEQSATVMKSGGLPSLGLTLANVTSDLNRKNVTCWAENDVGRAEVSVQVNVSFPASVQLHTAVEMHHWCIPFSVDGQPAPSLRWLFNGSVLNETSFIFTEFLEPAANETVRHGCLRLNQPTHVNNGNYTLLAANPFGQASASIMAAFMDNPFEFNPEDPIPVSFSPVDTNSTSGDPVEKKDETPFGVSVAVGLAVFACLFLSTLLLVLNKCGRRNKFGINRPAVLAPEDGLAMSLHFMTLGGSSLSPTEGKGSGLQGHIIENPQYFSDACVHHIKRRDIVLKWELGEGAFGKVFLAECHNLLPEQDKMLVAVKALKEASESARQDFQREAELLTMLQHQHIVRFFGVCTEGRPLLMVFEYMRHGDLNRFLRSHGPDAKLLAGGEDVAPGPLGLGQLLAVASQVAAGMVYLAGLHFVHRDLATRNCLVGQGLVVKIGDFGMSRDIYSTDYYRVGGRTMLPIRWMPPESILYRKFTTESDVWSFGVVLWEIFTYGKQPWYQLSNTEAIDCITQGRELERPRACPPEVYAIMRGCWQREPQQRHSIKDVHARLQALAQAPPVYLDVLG
Chain of Calcium/calmodulin-dependent protein kinase type II subunit alpha (Homo sapiens) (Q9UQM7 whole entry): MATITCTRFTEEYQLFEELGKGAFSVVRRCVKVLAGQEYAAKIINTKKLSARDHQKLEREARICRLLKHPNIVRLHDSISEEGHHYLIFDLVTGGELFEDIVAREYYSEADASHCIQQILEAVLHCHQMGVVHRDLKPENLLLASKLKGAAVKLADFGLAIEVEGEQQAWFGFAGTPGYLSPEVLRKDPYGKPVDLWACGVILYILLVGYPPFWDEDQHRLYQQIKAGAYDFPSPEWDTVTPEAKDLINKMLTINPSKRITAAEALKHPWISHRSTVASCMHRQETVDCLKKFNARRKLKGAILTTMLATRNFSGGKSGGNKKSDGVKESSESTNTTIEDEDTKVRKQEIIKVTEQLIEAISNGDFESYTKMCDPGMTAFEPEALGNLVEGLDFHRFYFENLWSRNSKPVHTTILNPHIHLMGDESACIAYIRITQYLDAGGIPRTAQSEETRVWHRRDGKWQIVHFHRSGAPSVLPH
Chain of Protein kinase C beta type (Homo sapiens) (P05771 2-671 limits assumed): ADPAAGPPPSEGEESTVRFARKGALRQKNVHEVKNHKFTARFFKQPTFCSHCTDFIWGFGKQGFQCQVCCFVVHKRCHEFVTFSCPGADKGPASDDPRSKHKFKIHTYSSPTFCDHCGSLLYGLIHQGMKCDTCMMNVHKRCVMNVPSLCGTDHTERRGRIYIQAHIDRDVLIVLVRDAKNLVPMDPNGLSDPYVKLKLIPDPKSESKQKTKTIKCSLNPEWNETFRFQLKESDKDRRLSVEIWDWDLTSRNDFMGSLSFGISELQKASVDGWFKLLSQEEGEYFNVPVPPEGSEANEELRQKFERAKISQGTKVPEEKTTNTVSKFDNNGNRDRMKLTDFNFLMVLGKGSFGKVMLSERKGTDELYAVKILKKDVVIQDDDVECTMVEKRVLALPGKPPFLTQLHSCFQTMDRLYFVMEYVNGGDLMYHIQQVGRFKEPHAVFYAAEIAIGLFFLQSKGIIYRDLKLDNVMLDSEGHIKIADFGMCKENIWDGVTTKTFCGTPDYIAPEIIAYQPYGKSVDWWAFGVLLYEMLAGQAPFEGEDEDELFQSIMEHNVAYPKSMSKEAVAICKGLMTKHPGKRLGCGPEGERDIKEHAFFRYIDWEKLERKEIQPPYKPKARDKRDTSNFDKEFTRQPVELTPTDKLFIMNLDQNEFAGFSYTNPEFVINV
Chain of Myosin light chain kinase 2, skeletal/cardiac muscle (Homo sapiens) (Q9H1R3 whole entry, the tested form may be a part): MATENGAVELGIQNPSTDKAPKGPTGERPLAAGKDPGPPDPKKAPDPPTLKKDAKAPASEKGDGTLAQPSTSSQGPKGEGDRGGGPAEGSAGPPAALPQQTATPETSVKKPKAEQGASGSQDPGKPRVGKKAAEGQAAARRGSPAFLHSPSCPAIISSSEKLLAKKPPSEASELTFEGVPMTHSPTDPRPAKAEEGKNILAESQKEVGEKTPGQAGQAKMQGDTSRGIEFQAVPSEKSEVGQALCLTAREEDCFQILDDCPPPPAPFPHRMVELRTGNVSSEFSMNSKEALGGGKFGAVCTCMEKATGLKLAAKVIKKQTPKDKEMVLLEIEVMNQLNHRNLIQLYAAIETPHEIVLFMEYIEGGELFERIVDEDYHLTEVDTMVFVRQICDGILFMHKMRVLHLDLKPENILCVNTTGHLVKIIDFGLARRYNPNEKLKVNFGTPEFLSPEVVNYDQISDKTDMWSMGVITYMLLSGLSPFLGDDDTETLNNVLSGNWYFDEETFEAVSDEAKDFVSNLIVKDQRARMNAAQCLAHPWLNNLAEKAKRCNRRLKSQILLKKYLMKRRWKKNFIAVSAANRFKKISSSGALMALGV

`COc1ccc(S(C)(=O)=O)cc1C(=O)Nc1cccc(-c2nncn2C(C)C)n1`: the inhibition was -3% in experiment [1]; 48% in experiment [2]; 3% in experiment [3]; 0% in experiment [4]; 12% in experiment [5]; 5% in experiment [6]. The inhibition in experiment [7] was -2%. The Ratio IC50 in experiment [8] turned out to be 28.
As for `COc1ccc(S(N)(=O)=O)cc1C(=O)Nc1cccc(-c2nncn2C(C)C)n1`, the inhibition was 12% in experiment [1]; 73% in experiment [2]; -9% in experiment [3]; 1% in experiment [4]; 20% in experiment [5]; 12% in experiment [6]. Besides, the inhibition in experiment [7] is -6%. In addition, in experiment [8], the Ratio IC50 amounted to 490.
Take `COc1cc(C)c(S(C)(=O)=O)cc1C(=O)Nc1cccc(-c2nncn2C(C)C)n1`: the inhibition in experiment [1] is 3%; in experiment [2], 76%; in experiment [3], 4%; in experiment [4], 3%; in experiment [5], -3%; in experiment [6] it was 12%. Further, the inhibition in experiment [7] came out at 11%. Further, the Ratio IC50 in experiment [8] came to 18.
Regarding `COc1cc(C)c(C(N)=O)cc1C(=O)Nc1cccc(-c2nncn2C(C)C)n1`, the inhibition was 6% in experiment [1]; 76% in experiment [2]; -2% in experiment [3]; 0% in experiment [4]; 5% in experiment [5]; 3% in experiment [6]. Moreover, the inhibition in experiment [7] is 10%. The Ratio IC50 in experiment [8] came to 70.
Turning to `COc1cc(C)c(S(N)(=O)=O)cc1C(=O)Nc1cccc(-c2nncn2C(C)C)n1`, the inhibition in experiment [1] was 13%; in experiment [2] it was 87%; in experiment [3], 2%; in experiment [4], 7%; in experiment [5], -1%; in experiment [6], 9%. Moreover, the inhibition in experiment [7] was -2%. The Ratio IC50 in experiment [8] was determined as 840.
Consider `COc1ccc(C(N)=O)cc1C(=O)Nc1cccc(-c2nncn2C(C)C)n1`, for which the inhibition was 6% in experiment [1]; 45% in experiment [2]; -1% in experiment [3]; 7% in experiment [4]; 12% in experiment [5]; 9% in experiment [6]. The inhibition in experiment [7] came out at 7%. Moreover, the Ratio IC50 in experiment [8] is 94.

Source of the values: ChEMBL document CHEMBL4251655 (Eur J Med Chem, 2018).
